Assay results gathered from unrelated publications.
Each line is one published result; the experiments were not run side by side.
Technique: competition with immobilised ligand
JAK3 JH1: Tyrosine-protein kinase JAK3, JH1 (JAK3, Homo sapiens, UniProt P52333)
JAK3: Tyrosine-protein kinase JAK3 (JAK3, Homo sapiens, UniProt P52333)

CN(C)c1nccc(-c2cnc3ncccn23)n1
remaining binding (JAK3 JH1; cell-free assay; 1 µM): 93%

O=C(NCCCN1CCOCC1)c1ccc(Nc2ncc(Cl)c(-c3ccc(Cl)s3)n2)cc1
remaining binding (JAK3 JH1; binding; 1 µM): 0.8%

O=C(NCC1CCOCC1)c1n[nH]cc1NC(=O)c1c(F)cccc1F
remaining binding (JAK3 JH1; binding; 1 µM): 91%

COc1cnc(Nc2cccc(S(N)(=O)=O)c2)nc1N1CCN(c2ccccc2)CC1
remaining binding (JAK3 JH1; binding; 1 µM): 42%

COC(=O)Nc1nc2ccc(C(=O)c3ccccc3)cc2[nH]1
remaining binding (JAK3; cell-free assay; 10 µM): 29%

FC(F)(F)Oc1cccc(-c2cnc3ccc(-c4ccncc4)nn23)c1
remaining binding (JAK3 JH1; cell-free assay; 5 µM): 23%

NS(=O)(=O)c1cc(NC(=O)C2(c3ccccc3Cl)CC2)ccc1Oc1cccc(Cl)c1
remaining binding (JAK3 JH1; cell-free assay; 1 µM): 64%

C=CC(=O)N1CCC(C(=O)NCC(=O)N2CCN(c3nc(-c4cnc(N)nc4C(F)F)nc(N4CCOCC4)n3)CC2)CC1
remaining binding (JAK3 JH1; binding; 1 µM): 88%

N#Cc1ccccc1CSc1nnc2c(n1)[nH]c1ccccc12
remaining binding (JAK3 JH1; binding; 10 µM): 93%

O=C(NCCCN1CCOCC1)c1ccc(Nc2nccc(-c3cc4ccccc4s3)n2)cc1
remaining binding (JAK3 JH1; binding; 1 µM): 6.4%

CC(=O)N1CCC(c2ccc(C(=O)NC(=N)N)cc2C(F)(F)F)CC1
remaining binding (JAK3 JH1; cell-free assay; 1 µM): 100%

CC1CCCN1c1nccc(-c2cnn3ncccc23)n1 (stereo not shown)
remaining binding (JAK3 JH1; cell-free assay; 1 µM): 97%

C[C@@H]1CN(c2ccc3ncc(-c4ccc5[nH]nc(C6CC6)c5c4)n3n2)C[C@H](C)O1
remaining binding (JAK3; binding; 0.5 µM): 11%

Cc1noc([C@H]2C[C@@H](c3ccc(C(F)(F)F)cc3)CN(C(=O)N3CCS(=O)(=O)C3)C2)n1
remaining binding (JAK3 JH1; cell-free assay; 1 µM): 100%

CN(CCCC(F)(F)F)c1nccc(-c2cnn3ncccc23)n1
remaining binding (JAK3 JH1; cell-free assay; 1 µM): 71%

C[C@@H](c1ccc(-n2cnc3c(N)ncnc32)cc1)N1CCc2nn(C)c(Cc3ccccc3)c2C1=O
remaining binding (JAK3 JH1; binding; 0.1 µM): 96%

O=C(NCc1ncc(C(F)(F)F)cc1Cl)c1ccc2c(c1)C1(CCS(=O)(=O)CC1)[C@H](C1CC1)N2S(=O)(=O)c1ccc(F)cc1
remaining binding (JAK3 JH1; cell-free assay; 1 µM): 79%

N[C@@H]1CCN(c2nccc(-c3cnn4ncccc34)n2)C1
remaining binding (JAK3 JH1; cell-free assay; 1 µM): 100%

CNC(=O)c1ccc(Nc2ncc(C(F)(F)F)c(NCc3nccnc3N(C)S(C)(=O)=O)n2)cc1
remaining binding (JAK3; binding; 1 µM): 8.2%

O=C(c1ccc(Nc2ncc(Cl)c(-c3ccc(Cl)s3)n2)cc1)N1CCC(N2CCCC2)CC1
remaining binding (JAK3 JH1; binding; 1 µM): 0.3%

COc1cnc(Nc2cccc(S(N)(=O)=O)c2)nc1N1CCN(c2ccccc2)C(=O)C1
remaining binding (JAK3 JH1; binding; 1 µM): 16%

COc1ccc2cc(OCC3(C(=O)O)CN(C(=O)c4ccc(F)cc4)C3)ccc2c1
remaining binding (JAK3 JH1; cell-free assay; 1 µM): 100%
